Test results: ChEMBL document CHEMBL3232791, “Synthesis and antibacterial evaluation of amino acid-antibiotic conjugates” (2014)

What was measured:
Assay type in all cases: functional
Escherichia coli [1] = test: Antibacterial activity against Escherichia coli DH5alpha assessed as growth inhibition at 0.5 ug/ml after 16 hrs by spectrophotometric method; conditions: DH5[alpha], read-out: GI
Summary of the method: (§1)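 Growth inhibition read as OD600 on 300 µL culture samples, with untreated control cultures taken as maximum growth. Percent inhibition = (OD600 control − OD600 treated) × 100 / OD600 control. Parent antibiotics and their conjugates were run in parallel at three concentrations per compound, in biological duplicate.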

Pseudomonas aeruginosa [2] = test: Antibacterial activity against Pseudomonas aeruginosa PAO1 assessed as growth inhibition at 20 ug/ml after 16 hrs by spectrophotometric analysis; conditions: PAO1, 16 h, read-out: GI; summary of the method: as §1
Pseudomonas aeruginosa [3] = test: Antibacterial activity against Pseudomonas aeruginosa PAO1 assessed as growth inhibition at 40 ug/ml after 16 hrs by spectrophotometric analysis; conditions: PAO1, 16 h, read-out: GI; summary of the method: as §1
Bacillus subtilis [4] = test: Antibacterial activity against Bacillus subtilis 168 assessed as growth inhibition at 0.2 ug/ml after 16 hrs by spectrophotometric analysis; conditions: subsp. subtilis str. 168, 16 h, read-out: GI; summary of the method: as §1
Staphylococcus aureus [5] = test: Antibacterial activity against Staphylococcus aureus RN4220 assessed as growth inhibition at 2 ug/ml after 16 hrs by spectrophotometric analysis; conditions: RN4220, 16 h, read-out: GI; summary of the method: as §1
Pseudomonas aeruginosa [6] = test: Antibacterial activity against Pseudomonas aeruginosa PAO1 assessed as growth inhibition at 10 ug/ml after 16 hrs by spectrophotometric analysis; conditions: PAO1, 16 h, read-out: GI; summary of the method: as §1
Bacillus subtilis [7] = test: Antibacterial activity against Bacillus subtilis 168 assessed as growth inhibition at 0.4 ug/ml after 16 hrs by spectrophotometric analysis; conditions: subsp. subtilis str. 168, 16 h, read-out: GI; summary of the method: as §1
Escherichia coli [8] = test: Antibacterial activity against Escherichia coli DH5alpha assessed as growth inhibition at 0.125 ug/ml after 16 hrs by spectrophotometric method; conditions: DH5[alpha], read-out: GI; summary of the method: as §1
Bacillus subtilis [9] = test: Antibacterial activity against Bacillus subtilis 168 assessed as growth inhibition at 0.1 ug/ml after 16 hrs by spectrophotometric analysis; conditions: subsp. subtilis str. 168, 16 h, read-out: GI; summary of the method: as §1
Staphylococcus aureus [10] = test: Antibacterial activity against Staphylococcus aureus RN4220 assessed as growth inhibition at 4 ug/ml after 16 hrs by spectrophotometric analysis; conditions: RN4220, 16 h, read-out: GI; summary of the method: as §1
Escherichia coli [11] = test: Antibacterial activity against Escherichia coli DH5alpha assessed as growth inhibition at 0.0635 ug/ml after 16 hrs by spectrophotometric method; conditions: DH5[alpha], read-out: GI; summary of the method: as §1
Staphylococcus aureus [12] = test: Antibacterial activity against Staphylococcus aureus RN4220 assessed as growth inhibition at 8 ug/ml after 16 hrs by spectrophotometric analysis; conditions: RN4220, 16 h, read-out: GI; summary of the method: as §1
Escherichia coli [13] = test: Antibacterial activity against Escherichia coli DH5alpha assessed as growth inhibition at 75 ug/ml after 16 hrs by spectrophotometric method; conditions: DH5[alpha], read-out: GI; summary of the method: as §1
Escherichia coli [14] = test: Antibacterial activity against Escherichia coli DH5alpha assessed as growth inhibition at 50 ug/ml after 16 hrs by spectrophotometric method; conditions: DH5[alpha], read-out: GI; summary of the method: as §1
Staphylococcus aureus [15] = test: Antibacterial activity against Staphylococcus aureus RN4220 assessed as growth inhibition at 120 ug/ml after 16 hrs by spectrophotometric analysis; conditions: RN4220, 16 h, read-out: GI; summary of the method: as §1
Staphylococcus aureus [16] = test: Antibacterial activity against Staphylococcus aureus RN4220 assessed as growth inhibition at 240 ug/ml after 16 hrs by spectrophotometric analysis; conditions: RN4220, 16 h, read-out: GI; summary of the method: as §1
Staphylococcus aureus [17] = test: Antibacterial activity against Staphylococcus aureus RN4220 assessed as growth inhibition at 60 ug/ml after 16 hrs by spectrophotometric analysis; conditions: RN4220, 16 h, read-out: GI; summary of the method: as §1
Escherichia coli [18] = test: Antibacterial activity against Escherichia coli DH5alpha assessed as growth inhibition at 40 ug/ml after 16 hrs by spectrophotometric method; conditions: DH5[alpha], read-out: GI; summary of the method: as §1

In the case of `O=C(NCC(=O)N1CCN(c2cc3c(cc2F)c(=O)c(C(=O)O)cn3C2CC2)CC1)OCc1ccccc1`, the inhibition of growth at 0.5 µg/mL (Escherichia coli [1]) was 2.25%, the inhibition of growth at 20 µg/mL (Pseudomonas aeruginosa [2]) was -1.56% and the inhibition of growth at 40 µg/mL (Pseudomonas aeruginosa [3]) was 45%. The inhibition of growth at 0.2 µg/mL (Bacillus subtilis [4]) was 16.2%, the inhibition of growth at 2 µg/mL (Staphylococcus aureus [5]) was 45.7% and the inhibition of growth at 10 µg/mL (Pseudomonas aeruginosa [6]) was -14%. For the same compound, the inhibition of growth at 0.4 µg/mL (Bacillus subtilis [7]) was 94.2%, the inhibition of growth at 0.125 µg/mL (Escherichia coli [8]) was -2.17% and the inhibition of growth at 0.1 µg/mL (Bacillus subtilis [9]) was 18.5%. The inhibition of growth at 4 µg/mL (Staphylococcus aureus [10]) was 50.3%, the inhibition of growth at 0.0635 µg/mL (Escherichia coli [11]) was 1.86% and the inhibition of growth at 8 µg/mL (Staphylococcus aureus [12]) was 70.8%.
Work on `C[C@H](NC(=O)OCc1ccccc1)C(=O)N1CCN(c2cc3c(cc2F)c(=O)c(C(=O)O)cn3C2CC2)CC1` yielded an inhibition of growth at 0.5 µg/mL (Escherichia coli [1]) of -1.86%, an inhibition of growth at 20 µg/mL (Pseudomonas aeruginosa [2]) of -2.13% and an inhibition of growth at 40 µg/mL (Pseudomonas aeruginosa [3]) of 58.2%. It also gave an inhibition of growth at 0.2 µg/mL (Bacillus subtilis [4]) of 42.3%, an inhibition of growth at 2 µg/mL (Staphylococcus aureus [5]) of 23.2% and an inhibition of growth at 10 µg/mL (Pseudomonas aeruginosa [6]) of -13.3%. The inhibition of growth at 0.4 µg/mL (Bacillus subtilis [7]) was 91.9%, the inhibition of growth at 0.125 µg/mL (Escherichia coli [8]) was -2.93% and the inhibition of growth at 0.1 µg/mL (Bacillus subtilis [9]) was 12.6%. It also gave an inhibition of growth at 4 µg/mL (Staphylococcus aureus [10]) of 46.1%, an inhibition of growth at 0.0635 µg/mL (Escherichia coli [11]) of -0.72% and an inhibition of growth at 8 µg/mL (Staphylococcus aureus [12]) of 55.8%.
For `O=C(NCCCC[C@H](NC(=O)OCc1ccccc1)C(=O)N1CCN(c2cc3c(cc2F)c(=O)c(C(=O)O)cn3C2CC2)CC1)OCc1ccccc1`, the inhibition of growth at 0.5 µg/mL (Escherichia coli [1]) was 38.9%, the inhibition of growth at 20 µg/mL (Pseudomonas aeruginosa [2]) was 89.7% and the inhibition of growth at 40 µg/mL (Pseudomonas aeruginosa [3]) was 84.2%. For the same compound, the inhibition of growth at 0.2 µg/mL (Bacillus subtilis [4]) was 12.7%, the inhibition of growth at 2 µg/mL (Staphylococcus aureus [5]) was 39.3% and the inhibition of growth at 10 µg/mL (Pseudomonas aeruginosa [6]) was 87.1%. The inhibition of growth at 0.4 µg/mL (Bacillus subtilis [7]) was 40.4%, the inhibition of growth at 0.125 µg/mL (Escherichia coli [8]) was 4.12% and the inhibition of growth at 0.1 µg/mL (Bacillus subtilis [9]) was 9.59%. For the same compound, the inhibition of growth at 4 µg/mL (Staphylococcus aureus [10]) was 51.6%, the inhibition of growth at 0.0635 µg/mL (Escherichia coli [11]) was -0.2% and the inhibition of growth at 8 µg/mL (Staphylococcus aureus [12]) was 62.9%.
`O=C(N[C@@H](Cc1ccccc1)C(=O)Nc1ccc(S(=O)(=O)Nc2ncccn2)cc1)OCc1ccccc1` was tested, and the inhibition of growth at 75 µg/mL (Escherichia coli [13]) was 3.46%, the inhibition of growth at 50 µg/mL (Escherichia coli [14]) was 0.05% and the inhibition of growth at 120 µg/mL (Staphylococcus aureus [15]) was 18.2%. It also gave an inhibition of growth at 240 µg/mL (Staphylococcus aureus [16]) of 29.1%, an inhibition of growth at 60 µg/mL (Staphylococcus aureus [17]) of -8.23% and an inhibition of growth at 40 µg/mL (Escherichia coli [18]) of 0.39%.
In the case of `O=C(C[C@H](NC(=O)OCc1ccccc1)C(=O)Nc1ccc(S(=O)(=O)Nc2ncccn2)cc1)OCc1ccccc1`, the inhibition of growth at 75 µg/mL (Escherichia coli [13]) was 4.72%, the inhibition of growth at 50 µg/mL (Escherichia coli [14]) was 3.75% and the inhibition of growth at 120 µg/mL (Staphylococcus aureus [15]) was -2.44%. It also gave an inhibition of growth at 240 µg/mL (Staphylococcus aureus [16]) of 3.48%, an inhibition of growth at 60 µg/mL (Staphylococcus aureus [17]) of -17.6% and an inhibition of growth at 40 µg/mL (Escherichia coli [18]) of 4.72%.
With `O=C(O)c1cn(C2CC2)c2cc(N3CCNCC3)c(F)cc2c1=O` [CIPROFLOXACIN] the inhibition of growth at 0.5 µg/mL (Escherichia coli [1]) was 77%, the inhibition of growth at 20 µg/mL (Pseudomonas aeruginosa [2]) was 91% and the inhibition of growth at 40 µg/mL (Pseudomonas aeruginosa [3]) was 89.8%. For the same compound, the inhibition of growth at 2 µg/mL (Staphylococcus aureus [5]) was 48.4%, the inhibition of growth at 10 µg/mL (Pseudomonas aeruginosa [6]) was 91.8% and the inhibition of growth at 0.4 µg/mL (Bacillus subtilis [7]) was 94.3%. It also gave an inhibition of growth at 0.125 µg/mL (Escherichia coli [8]) of 52.3%, an inhibition of growth at 0.1 µg/mL (Bacillus subtilis [9]) of 30.4% and an inhibition of growth at 4 µg/mL (Staphylococcus aureus [10]) of 63.9%. The inhibition of growth at 0.0635 µg/mL (Escherichia coli [11]) was 32.5% and the inhibition of growth at 8 µg/mL (Staphylococcus aureus [12]) was 75.3%.
`Nc1ccc(S(=O)(=O)Nc2ncccn2)cc1` [SULFADIAZINE] gave an inhibition of growth at 75 µg/mL (Escherichia coli [13]) of 6.44%, an inhibition of growth at 50 µg/mL (Escherichia coli [14]) of 8.11% and an inhibition of growth at 120 µg/mL (Staphylococcus aureus [15]) of 2.17%. The inhibition of growth at 240 µg/mL (Staphylococcus aureus [16]) was 18.1%, the inhibition of growth at 60 µg/mL (Staphylococcus aureus [17]) was -6.47% and the inhibition of growth at 40 µg/mL (Escherichia coli [18]) was 2.66%.
